High-throughput results as filed in PubChem.
ARNT TACC3 PPI – disruptors of human ARNT/TACC3 interaction; AID 623870; inhibition, % at 9.99 µM; AlphaScreen His-ARNT PAS-B/GST-TACC3 binding, luminescence; TACC3 fragment carries E629A point mutation; 0.66% of 390,000 active; Q9Y6A5;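 active = mean inhibition of replicates at least 50% and at least half of replicates each reaching 50%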
CAL PDZ FP-1 – human CAL PDZ-peptide interaction inhibition. Q9HD26. purified CAL PDZ, TMR-peptide fluorescence polarization, 1 h. inhibition, % at 20 µM. 0.02% of 330,000 active. AID 504414;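 active = highest replicate inhibition of at least 40%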
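Test system: purified CerCALP PDZ construct; Compound dosing: one concentration, 20 µM compound; Also added: TMR-labelled reporter peptide T*-PRC34 bound in PDZ groove; Read-out: inhibition from polarization loss; Controls: unlabelled peptide and DMSO controls; Signal: FP readout, S and P plane fluorescence; Incubation: 1 h at RT.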
CAL PDZ FP-2 – inhibitors of human CAL PDZ peptide binding. purified CAL PDZ, TMR-peptide fluorescence polarization, 1 h. inhibition, % at 24.9 µM. 0.92% of 300,000 active;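 active = mean inhibition of at least 30% with at least half of replicates also reaching 30%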
AlphaScreen ctr – AlphaScreen artifact in ARNT/TACC3 counter-screen; shares compounds with ARNT TACC3 PPI; His-ARNT PASB-GST AlphaScreen artifact counter-screen, luminescence; AC50, µM (series often up to 68 µM); 50% of 1,200 active; AID 651705;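 active = every separate test run was called active for a drop in luminescence, with AC50 within twice the top valid dose, actives reach about 71 µM in these data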
A number is an active result; i = inactive; nt = no result shown; + = active, no number. Only some compounds are listed: those with a hit (about 1.2% of all), similar ones and a draw of the others.

SMILES	ARNT TACC3 PPI	CAL PDZ FP-1	CAL PDZ FP-2	AlphaScreen ctr
COc1ccc(NC(=O)Nc2ccc3c(c2)C(=O)N([C@@H](C)CO)C[C@@H](C)[C@@H](CN(C)S(=O)(=O)c2ccc(OC)cc2)O3)cc1	i	nt	nt	nt
COc1cccc(CNC(=O)C[C@H]2CC[C@H]3[C@H](COc4ccc(NC(=O)c5cccs5)cc4C(=O)N3C)O2)c1	i	nt	nt	nt
COc1ccc(OC)c(-n2nnnc2SCC(=O)Nc2ccccc2OC)c1	+	i	nt	i
CC(C)NC(=O)N(C)C[C@@H]1Oc2ccc(NC(=O)CCCCCC(=O)Nc3ccccc3N)cc2C(=O)N([C@@H](C)CO)C[C@@H]1C	i	nt	nt	nt
Cc1cccc(S(=O)(=O)N2C[C@H]3[C@@H](c4ccccc42)[C@H](CO)N3C(=O)CC2CC2)c1	i	nt	nt	nt
CCCC#Cc1ccc2c(c1)O[C@@H](CN(C)C(=O)C1CC1)[C@@H](C)CN([C@H](C)CO)S2(=O)=O	i	nt	nt	nt
CO[C@H]1CN(C)C(=O)c2ccc(NC(C)=O)cc2OC[C@@H](C)NC[C@@H]1C	i	nt	nt	nt
CN1c2ccc(-c3ccc(F)cc3)cc2[C@@H]2[C@@H](CCN2C(=O)c2cccc(F)c2)[C@@H]1CO	i	nt	nt	nt
C[C@@H]1CN([C@H](C)CO)C(=O)c2cc(NC(=O)Nc3ccc(C(F)(F)F)cc3)ccc2O[C@@H](C)CCCCO[C@H]1CN(C)Cc1ccc2c(c1)OCO2	67.6	nt	nt	53.1µM
O=C(CSc1nnc(-c2ccccn2)o1)Nc1ccccc1F	58.7	i	i	i
C[C@@H]1CN([C@@H](C)CO)C(=O)c2cc(NS(=O)(=O)c3ccc(F)cc3)ccc2O[C@@H](C)CCCCO[C@H]1CN(C)S(=O)(=O)c1cn(C)cn1	i	nt	nt	nt
CO[C@@H]1CN(C)C(=O)c2cc(NS(=O)(=O)c3ccc(Cl)cc3)ccc2OC[C@@H](C)NC[C@@H]1C	i	nt	nt	nt
O=C(CSc1ccc2nnc(-c3ccccn3)n2n1)Nc1cccc(F)c1	i	i	i	nt
CN1C(=O)c2cc(NS(C)(=O)=O)ccc2OC[C@H]2O[C@@H](CC(=O)Nc3cccc(F)c3)CC[C@@H]21	i	nt	nt	nt
Clc1nssc1=Nc1nncs1	36	i	i	i
Cc1[nH][nH]c(=O)c1C(c1ccc(-c2ccc(F)cc2)o1)c1c(C)[nH][nH]c1=O	48	i	i	i
CN(C)CC(=O)N1CC[C@@H]2[C@H]1c1cc(Br)ccc1N(C)[C@@H]2CO	i	nt	nt	nt
CC(C)NC(=O)Nc1ccc2c(c1)CC(=O)N([C@@H](C)CO)C[C@H](C)[C@H](CN(C)Cc1ccc(C(=O)O)cc1)O2	i	nt	nt	nt
O=C(Cn1cncn1)N/N=C/c1cc([N+](=O)[O-])ccc1O	64	i	i	28µM
O=C(CSc1ccc2nnc(-c3ccccn3)n2n1)Nc1ccccc1F	52.9	i	i	i
N#Cc1sc(NCc2ccccc2)nc1Cl	i	i	i	nt
CNC[C@H]1Oc2c(NC(=O)Nc3ccc(F)cc3)cccc2C(=O)N([C@@H](C)CO)C[C@@H]1C	i	nt	nt	nt
CCc1noc(C)c1C(=O)NNC(=O)c1ccccc1	i	i	nt	nt
O=C(CCn1c(=O)oc2ccccc21)NCCN1CCc2ccccc2C1	i	i	nt	nt
Cc1ccc(S(=O)(=O)N(C)C[C@H]2Oc3c(cccc3N(C)C)C(=O)N([C@@H](C)CO)C[C@H]2C)cc1	i	nt	nt	nt
SMILES	ARNT TACC3 PPI	CAL PDZ FP-1	CAL PDZ FP-2	AlphaScreen ctr
Cc1ccc(C(=O)Nc2cccc(C(=O)N/N=C/c3ccc(O)cc3)c2)cc1	30.8	i	nt	i
C[C@H](CO)N1C[C@H](C)[C@H](CN(C)Cc2ccccc2)Oc2cc(C#Cc3ccccn3)ccc2S1(=O)=O	i	nt	nt	nt
CC(C)CC#Cc1cnc2c(c1)C(=O)N([C@H](C)CO)C[C@@H](C)[C@H](CN(C)Cc1ccc3c(c1)OCO3)O2	i	nt	nt	nt
CN1CCN(c2cc(-c3cc(O)c4ncccc4c3)ccn2)CC1	69.1	i	i	10.9µM
CCN(CC)S(=O)(=O)c1ccc(N2CCOCC2)c(NC(=O)C2CCCC2)c1	i	i	i	nt
COc1cccc(/C=N/Nc2ccnc(=O)[nH]2)c1O	56.7	nt	i	59.6µM
COc1cccc(/C=N/NC(=O)c2ccc3nc[nH]c3c2)c1O	63.4	i	i	i
O=C(COC(=O)c1ccc(Cl)nc1)Nc1ccc(Cl)cc1	i	i	i	nt
C[C@H]1CCCCO[C@@H](CN(C)C(=O)Nc2ccc3c(c2)OCO3)[C@@H](C)CN([C@@H](C)CO)C(=O)c2cc(N(C)C)ccc2O1	i	nt	nt	nt
CCOc1ccc(Cl)cc1C(c1c(C)[nH][nH]c1=O)c1c(C)[nH][nH]c1=O	+	i	i	i
O=S(=O)(c1cccc2cccnc12)N1CCN(Cc2ccc(OCCO)cc2)CC1	64.2	nt	nt	51.4µM
CC(C)CC#Cc1ccc2c(c1)O[C@H](CN(C)Cc1ccccn1)[C@H](C)CN([C@H](C)CO)S2(=O)=O	i	nt	nt	nt
